Assay results collected from several papers.
Target: Death-associated protein kinase 3 (DAPK3, Homo sapiens, UniProt O43293)

Nc1c(C(=O)NCc2ccc(C(=O)NCCCC3CCCCC3)cc2)cnn1-c1ccccc1
remaining binding (cell-free assay, competition with immobilised ligand; 0.1 µM): 100%

CN(C)c1nccc(-c2cnn3ncccc23)n1
remaining binding (binding; 1 µM): 91%

C[C@@H](c1ccc(-n2cnc3c(N)ncnc32)cc1)N1CCc2nn(C)c(Cc3ccccc3)c2C1=O
remaining binding (binding, competition with immobilised ligand; 0.1 µM): 87%

CNC(=O)Nc1ccc2c(c1)CC[C@@]21OC(=O)N(CC(=O)N(Cc2ccc(F)cc2)[C@@H](C)C(F)(F)F)C1=O
remaining binding (cell-free assay, competition with immobilised ligand; 1 µM): 86%

O=C(c1ccc(Nc2ncc(Cl)c(-c3ccc(Cl)s3)n2)cc1)N1CCC(N2CCCC2)CC1
remaining binding (binding, competition with immobilised ligand; 1 µM): 14%

N[C@@H]1CCN(c2nccc(-c3cnn4ncccc34)n2)C1
remaining binding (binding; 1 µM): 99%

Cn1cc(Cl)c2c(Oc3c(F)cc(Nc4cc(Cl)nc(N)n4)cc3F)ccnc21
remaining binding (cell-free assay, competition with immobilised ligand; 0.1 µM): 100%

COc1cnc(Nc2cccc(S(N)(=O)=O)c2)nc1N1CCN(c2ccccc2)CC1
remaining binding (binding, competition with immobilised ligand; 1 µM): 76%

O=C(NCCCN1CCOCC1)c1ccc(Nc2ncc(Cl)c(-c3ccc(Cl)s3)n2)cc1
remaining binding (binding, competition with immobilised ligand; 1 µM): 17%

O=C(Nc1c[nH]nc1C(=O)NC1CCNCC1)c1cc(F)cc(F)c1
remaining binding (binding, competition with immobilised ligand; 1 µM): 100%

COc1cnc(Nc2cccc(S(N)(=O)=O)c2)nc1N1CCN(c2ccccc2)C(=O)C1
remaining binding (binding, competition with immobilised ligand; 1 µM): 92%

C[C@H]1CCN(c2nccc(-c3cnn4ncccc34)n2)C1
remaining binding (binding; 1 µM): 79%

FC(F)(F)Oc1cccc(-c2cnc3ccc(-c4ccncc4)nn23)c1
remaining binding (cell-free assay, competition with immobilised ligand; 5 µM): 67%

C=CC(=O)N1CCC(C(=O)NCC(=O)N2CCN(c3nc(-c4cnc(N)nc4C(F)F)nc(N4CCOCC4)n3)CC2)CC1
remaining binding (binding, competition with immobilised ligand; 1 µM): 89%

CC1CCCN1c1nccc(-c2cnn3ncccc23)n1 (stereo not shown)
remaining binding (binding; 1 µM): 89%

O=C(NCCCN1CCOCC1)c1ccc(Nc2nccc(-c3cc4ccccc4s3)n2)cc1
remaining binding (binding, competition with immobilised ligand; 1 µM): 9.7%

CN(C)c1nccc(-c2cnc3ncccn23)n1
remaining binding (binding; 1 µM): 91%

COc1ccc2cc(OCC3(C(=O)O)CN(C(=O)c4ccc(F)cc4)C3)ccc2c1
remaining binding (cell-free assay, competition with immobilised ligand; 1 µM): 100%

CN(c1nccc(-c2cnn3ncccc23)n1)C1CC1
remaining binding (binding; 1 µM): 70%

CN(C)c1ncnc(-c2ccc3nc(Nc4cc(CN5CCN(C(=O)CC(F)(F)F)CC5)ccn4)[nH]c3c2)c1Cl
remaining binding (cell-free assay, competition with immobilised ligand; 1 µM): 99%

Cc1cnn2ncc(-c3ccnc(N(C)C)n3)c2c1
remaining binding (binding; 1 µM): 84%

CNC(=O)Nc1ccc2c(c1)[C@@]1(CC2)OC(=O)N(CC(=O)N(Cc2ccc(F)cc2)[C@@H](C)C(F)(F)F)C1=O
remaining binding (cell-free assay, competition with immobilised ligand; 1 µM): 100%
